Results reported in article PMC10753860 (European journal of medicinal chemistry, 2023).

Key:
[1] = tested on: HBV replication in AML12HBV10 cells; assay: Antiviral dot blot hybridization assay of HBV DNA in AML12HBV10 cells; format: cell-based, hepatitis B virus (mouse hepatocyte-derived cell line)
[2] = tested on: HBV replication in AML12HBV10 cells; settings: HBV AML12HBV10 cell line; cited from earlier work
[3] = tested on: HBV capsid assembly and pgRNA encapsidation in AML12HBV10 cells; assay: Mode of action study in AML12HBV10 cells; format: cell-based, hepatitis B virus (mouse hepatocyte-derived cell line); settings: 2 days, ETV 1 μM; for amount of encapsidated pgRNA / viral DNA replication intermediates: Bay 41-4109 2 μM, DVR-23 5 μM; for amount of encapsidated pgRNA / viral DNA replication intermediates / amount of total viral RNA / amount of core protein: 17 or 18 1 or 5 μM; for amount of encapsidated pgRNA / amount of total viral RNA: Northern blot; for viral DNA replication intermediates: Southern blot; for amount of core protein: Western blot
Outline: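 Mouse hepatocyte-derived AML12HBV10 cells carry a tetracycline-inducible, envelope-deficient HBV genome. They were seeded in 24-well plates, kept with tet (negative control) or without it for 24 h, then DMSO- or compound-treated for 48 h. Read-outs: total RNA and encapsidated pgRNA by Northern blot (rRNA loading); Cp by Western blot with antibody to its C-terminal 14 residues (β-actin loading); capsids and core DNA by native agarose particle gel.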

## O=C(NCc1cccc(Cl)c1)N1CCNc2ccccc21 [Compound 44, N-(3-chlorobenzyl)-3,4-dihydroquinoxaline-1(2H)-carboxamide]
[1]; AML12HBV10 cells
  anti-HBV activity (in words): reduced the activity

## NC1CCN(C(=O)Nc2ccc(F)c(Cl)c2)c2ccccc21 (stereo not drawn) [Compound 28, 4-Amino-N-(3-chloro-4-fluorophenyl)-3,4-dihydroquinoline-1(2H)-carboxamide]
[1]; AML12HBV10 cells
  anti-HBV activity (in words): no activity was observed

## O=C(Nc1ccc(F)c(Cl)c1)N1CCN(C(=O)Nc2cc(Cl)c(F)cc2F)c2ccccc21 [Compound 96, N^1-(5-chloro-2,4-difluorophenyl)-N^4-(3-chloro-4-fluorophenyl)-2,3-dihydroquinoxaline-1,4-dicarboxamide]
[1]; AML12HBV10 cells
  anti-HBV activity (in words): sub-micromolar activities

## O=C(Nc1ccc(F)c(Cl)c1)N1CCN[C@H]2CCCC[C@H]21 (relative stereo) [Compound 34, Cis-N-(3-chloro-4-fluorophenyl)octahydroquinoxaline-1(2H)-carboxamide]
[1]; AML12HBV10 cells
  anti-HBV activity (in words): loss of activity

## O=C(Nc1ccc(F)c(C(F)F)c1)N1CCNc2ccccc21 [Compound 35, N-(3-(difluoromethyl)-4-fluorophenyl)-3,4-dihydroquinoxaline-1(2H)-carboxamide]
[1]; AML12HBV10 cells
  anti-HBV activity (in words): improved the potencies

## O=C(Nc1ccc(F)c(Cl)c1)c1cccc2c1OCCO2 [38017 (8)]
[2]
  EC50 (in words): sub-micromolar

## O=C(Nc1ccc(F)c(Cl)c1)N1CC(CN2CCC(F)(F)C2)N(C(=O)Nc2ccc(F)c(Cl)c2)c2ccccc21 (stereo not drawn) [Compound 97, N^1,N4-bis(3-chloro-4-fluorophenyl)-2-((3,3-difluoropyrrolidin-1-yl)methyl)-2,3-dihydroquinoxaline-1,4-dicarboxamide]
[1]; AML12HBV10 cells
  anti-HBV activity (in words): did not help to improve the activity significantly

## O=C(Nc1ccc(F)c(Cl)c1)N1c2ccccc2NCC1CN1CCOCC1 (stereo not drawn) [Compound 71, N-(3-chloro-4-fluorophenyl)-2-(morpholinomethyl)-3,4-dihydroquinoxaline-1(2H)-carboxamide]
[1]; AML12HBV10 cells
  anti-HBV activity (in words): reduced the activity significantly

## O=C(Nc1ccc(F)c(Cl)c1)N1c2ccccc2NCC1c1ccccc1 (stereo not drawn) [Compound 74, N-(3-chloro-4-fluorophenyl)-2-phenyl-3,4-dihydroquinoxaline-1(2H)-carboxamide]
[1]; AML12HBV10 cells
  anti-HBV activity (in words): sub-micromolar activity

## N#Cc1cc(NC(=O)N2c3ccccc3NCC2CN2CCC(F)(F)CC2)ccc1F (stereo not drawn) [Compound 86, N-(3-cyano-4-fluorophenyl)-2-((4,4-difluoropiperidin-1-yl)methyl)-3,4-dihydroquinoxaline-1(2H)-carboxamide]
[1]; Hepatitis B virus, AML12HBV10, in Mus musculus
  EC50: ~0.1 µM

## CCC(C)NS(=O)(=O)c1ccc(F)c(C(=O)Nc2ccc(F)c(F)c2)c1 (stereo not drawn) [DVR-23]
[3]
  amount of encapsidated pgRNA: significantly reduced
  viral DNA replication intermediates: viral DNA replication was inhibited

## C=C1[C@H](CO)[C@@H](O)C[C@@H]1n1cnc2c(=O)[nH]c(N)nc21 [ETV, Entecavir]
[3]
  amount of total viral RNA: did not alter
  amount of core protein: did not alter
  amount of encapsidated pgRNA: did not alter
  viral DNA replication intermediates: drastically reduced
[3]; particle gel assay
  amount of capsid-associated viral DNA: drastically reduced

## COC(=O)C1=C(C)NC(c2ncc(F)cc2F)=N[C@H]1c1ccc(F)cc1Cl [Bay 41-4109]
[3]
  amount of encapsidated pgRNA: significantly reduced
  viral DNA replication intermediates: viral DNA replication was inhibited

## O=C(Cc1ccc(F)c(Cl)c1)N1CCNc2ccccc21 [Compound 45, 2-(3-chloro-4-fluorophenyl)-1-(3,4-dihydroquinoxalin-1(2H)-yl)ethanone]
[1]; AML12HBV10 cells
  anti-HBV activity (in words): loss of activity

## O=C(Nc1ccc(F)c(Cl)c1)N1CCNc2ccccc21 [Compound 17, N-(3-chloro-4-fluorophenyl)-3,4-dihydroquinoxaline-1(2H)-carboxamide]
[3]
  amount of total viral RNA: did not alter
  amount of core protein: did not alter
  amount of encapsidated pgRNA: drastically reduced
  viral DNA replication intermediates: drastically reduced

## CC1(C)CCN(CC2CNc3ccccc3N2C(=O)Nc2ccc(F)c(Cl)c2)CC1 (stereo not drawn) [Compound 76, N-(3-chloro-4-fluorophenyl)-2-((4,4-dimethylpiperidin-1-yl)methyl)-3,4-dihydroquinoxaline-1(2H)-carboxamide]
[1]; AML12HBV10 cells
  anti-HBV activity (in words): loss of activity

## O=C(Nc1ccc(F)c(Cl)c1)N1CCCc2ccccc21 [Compound 27, N-(3-chloro-4-fluorophenyl)-3,4-dihydroquinoline-1(2H)-carboxamide]
[1]; AML12HBV10 cells, replacement of 4-N with CH2
  reduction of activity relative to 17: 3 fold

## O=C1CN(C(=O)Nc2ccc(F)c(Cl)c2)c2ccccc2N1 [Compound 29, N-(3-chloro-4-fluorophenyl)-3-oxo-3,4-dihydroquinoxaline-1(2H)-carboxamide]
[1]; AML12HBV10 cells
  anti-HBV activity (in words): inactive

## O=C(Nc1ccc(F)c(Cl)c1)C1CCNc2ccccc21 (stereo not drawn) [Compound 23, N-(3-chloro-4-fluorophenyl)-1,2,3,4-tetrahydroquinoline-4-carboxamide]
[1]; AML12HBV10 cells
  anti-HBV activity (in words): loss of activity

## O=C(Nc1ccc(F)c(Cl)c1)N1CCCCc2ccccc21 [Compound 32, N-(3-chloro-4-fluorophenyl)-2,3,4,5-tetrahydro-1H-benzo[b]azepine-1-carboxamide]
[1]; AML12HBV10 cells
  anti-HBV activity (in words): diminished the activity

## O=C(Nc1ccc(F)c(Cl)c1)N1CC(CN2CCC(F)(F)CC2)N(C(=O)Nc2ccc(F)c(Cl)c2)c2ccccc21 (stereo not drawn) [Compound 98, N^1,N^4-bis(3-chloro-4-fluorophenyl)-2-((4,4-difluoropiperidin-1-yl)methyl)-2,3-dihydroquinoxaline-1,4-dicarboxamide]
[1]; AML12HBV10 cells
  anti-HBV activity (in words): did not help to improve the activity significantly

## O=S(=O)(Nc1ccc(F)c(Cl)c1)N1CCNc2ccccc21 [Compound 26, N-(3-chloro-4-fluorophenyl)-3,4-dihydroquinoxaline-1(2H)-sulfonamide]
[1]; AML12HBV10 cells
  anti-HBV activity (in words): loss of activity

## O=C(Nc1ccc(F)c(C(F)(F)F)c1)N1c2ccccc2NCC1CN1CCC(F)(F)CC1 (stereo not drawn) [Compound 87, 2-((4,4-difluoropiperidin-1-yl)methyl)-N-(4-fluoro-3-(trifluoromethyl)phenyl)-3,4-dihydroquinoxaline-1(2H)-carboxamide]
[1]; AML12HBV10 cells
  anti-HBV activity (in words): moderate sub-micromolar

## O=C(Nc1ccc(F)c(Cl)c1)N1CCc2ccccc21 [Compound 30, N-(3-chloro-4-fluorophenyl)indoline-1-carboxamide]
[1]; AML12HBV10 cells
  anti-HBV activity (in words): maintained activity

## O=C(Nc1cc(F)c(F)c(F)c1)N1CCN(C(=O)Nc2ccc(F)c(Cl)c2)c2ccccc21 [Compound 95, N^1-(3-chloro-4-fluorophenyl)-N^4-(3,4,5-trifluorophenyl)-2,3-dihydroquinoxaline-1,4-dicarboxamide]
[1]; AML12HBV10 cells
  anti-HBV activity (in words): sub-micromolar activities

## O=C(Nc1cccc(Cl)c1)N1c2ccccc2NCC1CN1CCC(F)(F)CC1 (stereo not drawn) [Compound 89, N-(3-chlorophenyl)-2-((4,4-difluoropiperidin-1-yl)methyl)-3,4-dihydroquinoxaline-1(2H)-carboxamide]
[1]; AML12HBV10 cells
  anti-HBV activity (in words): moderate sub-micromolar

## O=C(Nc1ccc(F)c(Cl)c1)N1CCN(C(=O)Nc2ccc(F)c(Cl)c2)c2ccccc21 [Compound 18, N^1,N^4-bis(3-chloro-4-fluorophenyl)-2,3-dihydroquinoxaline-1,4-dicarboxamide]
[3]
  amount of total viral RNA: did not alter
  amount of core protein: did not alter
  amount of encapsidated pgRNA: drastically reduced
  viral DNA replication intermediates: drastically reduced
